SIRT5 block – sirtuin-5 (human) deacylase inhibition; Q9NXA8; Purified SirT5, succinyl-peptide AMC, trypsin-coupled fluorescence; inhibition, % at 15 µM; actives 1.1% (n = 330,000); AID 652115; in the data active = inhibition above about 15%
Target sequence (Q9NXA8 whole entry, looked up): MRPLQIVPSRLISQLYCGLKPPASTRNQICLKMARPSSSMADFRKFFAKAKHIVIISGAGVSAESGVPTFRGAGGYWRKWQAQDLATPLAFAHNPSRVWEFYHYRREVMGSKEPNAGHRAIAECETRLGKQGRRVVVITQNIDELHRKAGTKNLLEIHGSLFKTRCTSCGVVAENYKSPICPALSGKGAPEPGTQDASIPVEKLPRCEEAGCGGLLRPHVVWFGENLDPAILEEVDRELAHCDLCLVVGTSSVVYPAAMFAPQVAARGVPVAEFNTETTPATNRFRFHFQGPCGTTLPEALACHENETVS
GSIS activator – GLuc luminescence reporter in INS-1E cells, primary screen for activators of glucose-dependent secretion of insulin; INS-1E GLuc reporter insulin secretion, 2-3 h; activation, % at 16.6 µM; actives 0.61% (n = 370,000);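 active = lowest replicate activation of at least 40%, so every replicate reaches that level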;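 note: 0% = median of neutral control wells and 100% = median of IBMX positive control wells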
S100A4 MyoIIA – blocks human S100A4 binding to myosin IIA peptide. P26447. S100A4/TAMRA-MyoIIA peptide fluorescence polarization. inhibition, % at 10.7 µM. actives 0.14% (n = 360,000);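 active = mean inhibition of at least 70% across replicates, with every replicate also reaching that level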
Target sequence (P26447 whole entry, looked up): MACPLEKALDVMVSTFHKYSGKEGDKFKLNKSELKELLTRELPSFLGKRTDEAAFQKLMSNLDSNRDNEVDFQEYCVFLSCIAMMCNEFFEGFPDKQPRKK
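assay system = human S100A4 monomer with TAMRA-labelled myosin IIA peptide | also added = labelled myosin peptide probe, 5 nM | incubation = 5 min between mix addition and reading | control set = DMSO and TFP controls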
ERp5 inh – ERp5 (human) disulfide isomerase inhibition. ERp5 insulin aggregation, absorbance 650 nm, 90 min. actives 0.05% (n = 350,000). inhibition, % at 9.99 µM;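 active = mean replicate inhibition above about 25%, with every replicate also reaching it, limit read from the data, passing the limit was not always enough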
PDI inh – PDI (human) enzyme inhibition; P07237; PDI insulin aggregation turbidity, A650, 90 min; inhibition, % at 10 µM; actives 0.052% (n = 350,000); AID 588391;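 active = mean inhibition across replicates of 30% or more, whatever share of single replicates reach that level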
Active calls of the source: *; . = not tested or not shown; ! = a repeat was not active. Hits are enriched below; roughly 1.5% of the tested compounds scored in any of these assays.

SMILES	SIRT5 block	GSIS activator	S100A4 MyoIIA	ERp5 inh	PDI inh
O=C(O)c1ccccc1NS(=O)(=O)c1ccc(NN=Cc2ccccc2F)c([N+](=O)[O-])c1	17.3*	-7.2	0.4	-2.5	17.7
CCCCCCN1C[C@@H](O)[C@H](n2cc(C3CC3)nn2)C[C@@H]1c1ccc(OC)cc1	1.6	-27.0	-14.1	3.6	-5.4
O=C(C[C@@H]1CC[C@@H](NC(=O)NC2CCCCC2)[C@H](CO)O1)NCc1ccccc1	2.7	20.2	-12.1	9.4	.
Cc1ncc(CSc2nccc(=O)[nH]2)c(CO)c1O	-8.2	80.8*	-5.7	1.5	-3.6
CC(C)CC#Cc1ccc([C@H]2[C@H]3CN(C(=O)Cc4cccnc4)CC(=O)N3[C@H]2CO)cc1	3.4	-5.9	106.8*	-0.2	.
O=C(Cc1ccccc1)c1ccc(Cl)cc1	2.8	-14.5	-6.7	-6.3	9.8
C[C@@H]1CN([C@@H](C)CO)C(=O)Cc2cc(NS(=O)(=O)c3ccc(F)cc3)ccc2O[C@@H]1CN(C)Cc1ccc(C(F)(F)F)cc1	18.3*	-11.0	-0.4	0.5	.
O=C(CCc1nnc(Cc2cccc(C(F)(F)F)c2)o1)NCC(F)(F)F	17.7*	2.6	-1.3	-0.9	-2.5
CCOCC(=O)Nc1c(C(=O)OCC)oc2ccccc12	.	44.3*	.	.	2.1
O=c1ccc(-c2ccccc2)n[nH]1	21.2*	53.2	5.3	-0.2	0.4
O=C1c2[nH]nc(-c3ccccc3)c2C(c2ccccc2)N1c1ccccc1 (stereo not drawn)	.	48.7*	-2.0	-0.8	.
O=C(OCc1c(-c2ccccc2)ncc2ccccc12)c1ccc(Br)cc1	.	24.5	0.0	-1.5	-1.5
O=C(c1ccccc1)N1CC[C@@H]2[C@@H](CO)Nc3ccc(C#Cc4cccnc4)cc3[C@@H]21	7.5	16.1	-0.1	-3.6	.
CCOc1ccc(NC(=O)[C@@H](NC(=O)OCc2ccccc2)[C@@H](C)CC)cc1	.	49.3*	.	.	-17.3
O=C(C[C@@H]1C[C@@H]2c3cc(NC(=O)Nc4ccc(C(F)(F)F)cc4)ccc3O[C@@H]2[C@@H](CO)O1)NCc1cc(F)ccc1F	3.2	16.8	-0.6	0.9	.
C[C@H](CO)N1C[C@H](C)[C@@H](CN(C)CC2CCCCC2)Oc2ccc(NC(=O)Cn3cnnn3)cc2C1=O	15.3*!	-3.3	8.9	13.9	-3.9
CN(CC(=O)Nc1ccc(F)c(F)c1F)C(=O)c1cc(-c2ccncc2)nc2ccccc12	-0.9	-33.6	2.6	29.0*	-2.0
C[C@H]1CN([C@@H](C)CO)S(=O)(=O)c2ccc(C#Cc3ccncc3)cc2O[C@H]1CN(C)S(=O)(=O)c1ccc(F)cc1	7.3	-53.0	8.1	6.5	.
COc1ccc(C#Cc2ccc3c(c2)[C@]2(C(=O)N3)[C@H](c3ccc(OCCO)cc3)N3[C@H](c4ccccc4)[C@H](c4ccccc4)OC(=O)[C@H]3[C@@H]2C(=O)N2CCc3cc(OC)c(OC)cc3C2)cc1	15.3*	.	-49.4	2.5	.
COc1ccc(CN(CCCN2CCOCC2)C(=O)Nc2ccccc2)cc1OC	.	.	.	.	0.2
COc1ccc(C=NNc2ccc(S(=O)(=O)Nc3ccccc3C(=O)O)cc2[N+](=O)[O-])c(OC)c1	44.5*	14.4	0.5	-0.5	-0.8
COc1ccc(-c2nc(-c3cccc(C)c3)no2)cc1OC	17.0*	6.0	-3.8	0.2	-2.3
Cc1cnc(C(=O)OCC(=O)c2ccccc2)cn1	-3.1	21.2	94.1*	1.4	-7.6
C[C@@H]1CN([C@@H](C)CO)C(=O)c2cc(NC(=O)c3ccncc3)ccc2O[C@@H](C)CCCCO[C@@H]1CN(C)Cc1ccc(C(F)(F)F)cc1	15.6*	-16.0	-8.5	-6.0	.
CCCCCCN1C[C@@H](n2cc(C3CC3)nn2)[C@H](O)C[C@@H]1c1ccc(OC)cc1	22.7*	-11.7	-2.6	1.6	5.6
SMILES	SIRT5 block	GSIS activator	S100A4 MyoIIA	ERp5 inh	PDI inh
c1ccc(-c2nc(NCC3CC3)nc3ccsc23)cc1	.	77.7*	-1.6	3.7	0.6
O=C(c1cnccn1)N1CC(=O)N2[C@@H](CO)[C@H](c3ccc(C4=CCCCC4)cc3)[C@@H]2C1	-7.7	0.9	24.9	1.5	.
Cc1ccc(S(=O)(=O)N(C)C[C@@H]2OCCCC[C@@H](C)Oc3ccc(NS(=O)(=O)c4ccccc4)cc3C(=O)N([C@@H](C)CO)C[C@H]2C)cc1	18.6*	-10.3	-2.6	-0.5	.
C[C@H](CO)N1C[C@H](C)[C@@H](CN(C)C(=O)Nc2ccc(F)cc2)OCc2ccccc2-c2c(n(C)c3ccccc23)C1=O	15.5*	9.7	-2.1	-1.3	.
COc1ccc(CN(C)C[C@@H]2Oc3ccc(NC(=O)Nc4c(C)noc4C)cc3CC(=O)N([C@H](C)CO)C[C@@H]2C)cc1	0.1	-4.9	-3.7	-3.4	.
CCCC(=O)Nc1ccc2c(c1)C(=O)N(C)C[C@@H](OC)[C@H](C)CN(C(=O)c1cccnc1)[C@@H](C)CO2	-27.4	8.8	-3.8	0.1	.
C[C@@H]1CN([C@@H](C)CO)C(=O)c2cccc(NC(=O)CCCCCC(=O)Nc3ccccc3N)c2O[C@@H]1CN(C)C(=O)Nc1ccc2c(c1)OCO2	-4.3	14.9	-0.9	13.7	.
O=C(C[C@H]1CC[C@@H](NC(=O)C2CCC2)[C@H](CO)O1)Nc1nccs1	2.4	-14.5	43.1	0.1	.
O=C(NC(=S)Nc1ccc(N2CCOCC2)c(Cl)c1)c1cccs1	1.0	1.2	3.8	1.9	3.0
NC(=O)[C@H]1[C@@H]2C(=O)O[C@@H](c3ccccc3)[C@@H](c3ccccc3)N2[C@@H](c2ccc(OCCO)cc2)[C@]12C(=O)Nc1ccc(C#CC3(O)CCCCCC3)cc12	14.4	.	10.6	-12.4	.
CCC(C)N1C(=O)N(C)C2NC(=O)NC21 (stereo not drawn)	24.9*	-5.4	-1.5	-4.7	2.7
COc1cc(CCCN2C(=O)C(=O)NC[C@@H]2Cc2ccc(O)cc2)cc(OC)c1OC	-1.7	3.9	7.3	-4.0	9.4
CC[C@]12c3[nH]c4ccc(Cl)cc4c3CCN1C(=O)[C@@H](CC(=O)NCCC1=CCCCC1)C[C@@H]2C(=O)N1CCN(C(=O)C2CC2)CC1	17.8*	-17.5	-1.4	1.5	7.1
COc1cccc(CN2[C@H](CO)[C@@H](c3ccccc3)C23CN(C(=O)C2CCC2)C3)c1	24.0*	0.1	6.7	-4.5	.
O=C(O)C[C@H]1C[C@@H]2c3cc(NC(=O)Nc4ccccc4)ccc3O[C@@H]2[C@@H](CO)O1	-3.3	10.3	9.1	-1.2	.
C[C@H](CO)N1C[C@H](C)[C@H](CN(C)Cc2cncnc2)Oc2cc(C#CC3CCCC3)ccc2S1(=O)=O	17.5*	-25.8	3.1	-0.9	.
O=C(CC1CC1)N1CC2(C1)[C@@H](c1ccccc1)[C@@H](CO)N2C(=O)C1CCOCC1	-3.7	9.2	-18.3	5.0	.
CC(=O)Oc1c(Cl)cc(Cl)cc1/C=C/c1ccc2ccccc2n1	.	.	.	.	10.0
Cc1ccc(S(=O)(=O)/N=C2\CN(C)C(=O)N2C)cc1	-0.2	45.2*	0.8	-1.7	4.6
COc1ccc([C@H]2CC(=O)C=C(c3ccc(C(=O)O)cc3)C2)cc1OC	-2.5	90.9*	1.6	3.7	-0.7
COc1cc(/C=C(\C#N)C(=O)Nc2cccc(C(=O)O)c2)ccc1OCc1ccc(F)cc1	2.2	-30.9	-0.6	-1.7	2.7

Source: PubChem BioAssay
